{"data": "Experimental data of several laboratories", "CNR2": "Cannabinoid receptor 2 (CNR2, Homo sapiens, UniProt P34972)", "Akr1b1": "Aldo-keto reductase family 1 member B1 (Akr1b1, Rattus norvegicus, UniProt P07943)", "Trpc6": "Short transient receptor potential channel 6 (Trpc6, Mus musculus, UniProt Q61143)", "P2RY6": "P2Y purinoceptor 6 (P2RY6, Homo sapiens, UniProt Q15077)", "MMP2": "72 kDa type IV collagenase (MMP2, Homo sapiens, UniProt P08253)", "ADRB2": "Beta-2 adrenergic receptor (ADRB2, Homo sapiens, UniProt P07550)", "HDAC7": "Histone deacetylase 7 (HDAC7, Homo sapiens, UniProt Q8WUI4)", "SETD7": "Histone-lysine N-methyltransferase SETD7 (SETD7, Homo sapiens, UniProt Q8WTS6)", "note": "Lines come from different studies, so protocols differ."}
{"SMILES": "Cc1c(C(=O)NN2CCCCC2)nc(-c2ccc(Cl)cc2Cl)n1-c1ccc(OS(=O)(=O)CCC(F)(F)F)cc1", "target": "CNR2", "assay": "GTPγS binding, antagonist", "setting": "cell membranes", "IC50": "0.288 µM"}
{"SMILES": "COc1ccc2nc(/N=C3/NC(=O)C(=Cc4ccccc4)S3)sc2c1", "target": "Akr1b1", "assay": "enzyme activity, inhibitor, absorbance", "setting": "pH 6.2", "IC50": "> 50 µM"}
{"SMILES": "COc1cccc2sc(N(CCN(C)C)C(=O)c3ccc4c(c3)CCCC4)nc12", "target": "Trpc6", "assay": "calcium signal, fluorescence", "IC50": "4.2 µM"}
{"SMILES": "CC(C)c1nc(CN(C)C(=O)N[C@@H](CCN2CCOCC2)C(=O)N[C@H](CC[C@H](Cc2ccccc2)NC(=O)OCc2cncs2)Cc2ccccc2)cs1", "target": "Solute carrier family 22 member 2 (SLC22A2, Homo sapiens, UniProt O15244)", "assay": "transporter uptake, inhibitor", "test system": "MDCK-II", "IC50": "33 µM"}
{"SMILES": "NC(=O)c1ccc[n+]([C@@H]2O[C@H](COP(=O)([O-])OP(=O)(O)OC[C@H]3O[C@@H](n4cnc5c(N)ncnc54)[C@H](O)[C@@H]3O)[C@@H](O)[C@H]2O)c1", "target": "Protein mono-ADP-ribosyltransferase PARP6 (PARP6, Homo sapiens, UniProt Q2NL67)", "assay": "enzyme activity, inhibitor", "IC50": "87 µM"}
{"SMILES": "CC[C@H](C)[C@H](NC(C)=O)C(=O)N[C@@H](CCC(=O)O)C(=O)N[C@H](C(=O)N[C@H](C=O)CC(=O)O)[C@@H](C)O", "target": "Caspase-2 (Homo sapiens, UniProt P42575)", "assay": "enzyme activity, inhibitor", "IC50": "0.109 µM"}
{"SMILES": "Cn1c(=O)c([N+](=O)[O-])c(Cl)c2ccccc21", "target": "Adenylate cyclase type 8 (Homo sapiens, UniProt P40145)", "assay": "cAMP, inhibitor", "IC50": "1.6 µM"}
{"SMILES": "Cc1c(C(=O)NN2CCCCC2)nc(-c2ccc(Cl)cc2Cl)n1-c1ccc(OS(=O)(=O)CCC(C)(C)C)cc1", "target": "CNR2", "assay": "GTPγS binding, antagonist", "setting": "cell membranes", "IC50": "1.36 µM"}
{"SMILES": "COc1ccc2nc(/N=C3/NC(=O)C(=Cc4cc(I)c(O)c(OC)c4)S3)sc2c1", "target": "Akr1b1", "assay": "enzyme activity, inhibitor, absorbance", "setting": "pH 6.2", "IC50": "> 50 µM"}
{"SMILES": "O=[N+]([O-])C1=Cc2cc(C#Cc3ccc(F)cc3)ccc2OC1C(F)(F)F (centres unmarked)", "target": "P2RY6", "assay": "calcium signal, antagonist, fluorescence", "IC50": "4.4 µM"}
{"SMILES": "CN1CCN(c2ccc(Nc3ncc4cc(C#N)c(=O)n(C5CCCC5)c4n3)cc2)CC1", "target": "Protein kinase C epsilon type (PRKCE, Homo sapiens, UniProt Q02156)", "assay": "enzyme activity, inhibitor", "IC50": "6.31 µM"}
{"SMILES": "Cc1noc(-c2cc3cc(-c4nc(C(=O)NCc5ccccn5)[nH]c4C)ccc3[nH]2)n1", "target": "MMP2", "assay": "enzyme activity, inhibitor", "IC50": "> 20 µM"}
{"SMILES": "Cc1c(C(=O)N[C@@H]2CCCC[C@@H]2O)nc(-c2ccc(Cl)cc2Cl)n1-c1ccc(OS(=O)(=O)CCC(F)(F)F)cc1 (single isomer, unassigned)", "target": "CNR2", "assay": "GTPγS binding, antagonist", "setting": "cell membranes", "IC50": "0.44 µM"}
{"SMILES": "NCC1OC(c2ccccc2)Cc2c1ccc(O)c2O (centres unmarked)", "target": "ADRB2", "assay": "ligand displacement, radioligand", "setting": "cell membranes", "IC50": "84.7 µM"}
{"SMILES": "CCCC[C@H](NC(=O)[C@H](C)c1c(C)[nH]c2ccc(O)cc12)c1ncc(-c2cc3ccccc3nc2OC)[nH]1", "target": "HDAC7", "assay": "enzyme activity, inhibitor", "IC50": "> 45 µM"}
{"SMILES": "CCNC(=O)c1nc(-c2ccc3[nH]c(-c4nc(C)no4)cc3c2)c(C)[nH]1", "target": "MMP2", "assay": "enzyme activity, inhibitor", "IC50": "> 20 µM"}
{"SMILES": "Nc1ccc(-c2ccncc2)cc1NC(=O)N1CCCC1", "target": "HDAC7", "assay": "enzyme activity, inhibitor", "IC50": "> 33.3 µM"}
{"SMILES": "CN1[C@@H]2CC[C@H]1C[C@@H](OC(=O)c1c[nH]c3ccccc13)C2", "target": "ADRB2", "assay": "ligand displacement, radioligand", "setting": "cell membranes", "IC50": "37.7 µM"}
{"SMILES": "Cc1cnc(-c2ccc(-c3ccc(NC(=O)Nc4c(F)cc(F)cc4F)cc3F)c3c2C(=O)NC3)[nH]1", "target": "Epithelial discoidin domain-containing receptor 1 (DDR1, Homo sapiens, UniProt Q08345)", "assay": "enzyme activity, inhibitor", "IC50": "0.0538 µM"}
{"SMILES": "Cc1noc(-c2cc3cc(-c4nc(C(=O)NCc5cccnc5)[nH]c4C)ccc3[nH]2)n1", "target": "MMP2", "assay": "enzyme activity, inhibitor", "IC50": "> 20 µM"}
{"SMILES": "COc1cc(O)c(CC=C(C)C)c2c1C(=O)CC(c1ccc(O)cc1)O2 (centres unmarked)", "target": "Cytochrome P450 1B1 (CYP1B1, Homo sapiens, UniProt Q16678)", "assay": "enzyme activity, inhibitor, fluorescence", "setting": "15 min, pH 7.4", "IC50": "0.48 µM"}
{"SMILES": "CN(C)CCN(C(=O)c1ccc(Cl)s1)c1nc2ccccc2s1", "target": "Trpc6", "assay": "calcium signal, fluorescence", "IC50": "15.1 µM"}
{"SMILES": "CC/C(=C(\\c1ccc(O)cc1)c1ccc(OCCN(C)C)cc1)c1ccccc1", "target": "SETD7", "assay": "enzyme activity, inhibitor", "IC50": "> 333 µM"}
{"SMILES": "Cc1c(C(=O)Nc2ccc(C(F)(F)F)cn2)nc(-c2ccc(Cl)cc2Cl)n1-c1ccc(OS(=O)(=O)CCC(F)(F)F)cc1", "target": "CNR2", "assay": "GTPγS binding, antagonist", "setting": "cell membranes", "IC50": "0.133 µM"}
{"SMILES": "COc1ccc2nc(N(CCN(C)C)C(=O)c3ccc(Cl)s3)sc2c1", "target": "Trpc6", "assay": "calcium signal, fluorescence", "IC50": "61.1 µM"}
{"SMILES": "CC[C@@H](C(=O)Nc1ccc(C(N)=O)c(F)c1)n1cc(OC)c(-c2cc(Cl)ccc2-n2cc(C(F)(F)F)nn2)cc1=O", "target": "Coagulation factor X (F10, Homo sapiens, UniProt P00742)", "assay": "enzyme activity, inhibitor", "IC50": "1.7 µM"}
{"SMILES": "CCC1(c2ccc(C)cc2)C(=O)N(C(=O)OC(C)C)N1C(=O)OC(C)C (centres unmarked)", "target": "Protein phosphatase methylesterase 1 (Mus musculus, UniProt Q8BVQ5)", "assay": "enzyme activity, inhibitor", "IC50": "1.3 µM"}
{"SMILES": "COc1cc(N)c(Cl)cc1C(=O)NC1CCN(CCCOc2ccc(F)cc2)CC1OC (centres unmarked)", "target": "ADRB2", "assay": "ligand displacement, radioligand", "setting": "cell membranes", "IC50": "587 µM"}
{"SMILES": "O=C(c1ccc(-c2cccc(C(F)(F)F)c2)o1)N1CCN2CCC1CC2", "target": "Neuronal acetylcholine receptor subunit alpha-7 (CHRNA7, Homo sapiens, UniProt P36544)", "assay": "ion current, two-electrode voltage clamp", "setting": "oocytes", "IC50": "1.2 µM"}
{"SMILES": "Cc1noc(-c2cc3cc(-c4nc(C(=O)NCc5ccc(=O)[nH]c5)[nH]c4C)ccc3[nH]2)n1", "target": "MMP2", "assay": "enzyme activity, inhibitor", "IC50": "> 24 µM"}
{"SMILES": "Cc1ccc(NC(=O)c2nc(-c3ccc(Cl)cc3Cl)n(-c3ccc(OS(=O)(=O)CCC(F)(F)F)cc3)c2C)nc1", "target": "CNR2", "assay": "GTPγS binding, antagonist", "setting": "cell membranes", "IC50": "0.4 µM"}
{"SMILES": "CCCN(CCCCOCCOCCOCCOCC(=O)N[C@H](C(=O)N1C[C@H](O)C[C@H]1C(=O)NCc1ccc(-c2scnc2C)cc1)C(C)(C)C)C[C@@H](C)NC(=O)c1ccc(-c2noc(C(F)(F)F)n2)cc1", "target": "HDAC7", "assay": "enzyme activity, inhibitor, fluorescence", "IC50": "0.13 µM"}
{"SMILES": "COc1ccc2nc(/N=C3/NC(=O)C(=Cc4ccc(Cl)cc4)S3)sc2c1", "target": "Akr1b1", "assay": "enzyme activity, inhibitor, absorbance", "setting": "pH 6.2", "IC50": "3.99 µM"}
{"SMILES": "CCOCc1nc(O)c(-c2nnc(Cc3ccc(Cl)cn3)o2)c(O)c1-c1c(OC)cccc1OC", "target": "ADRB2", "assay": "ligand displacement, radioligand", "IC50": "> 30 µM"}
{"SMILES": "CCCC[C@H](NC(=O)C1CN(C)C1)c1ncc(-c2cc3ccccc3nc2OC)[nH]1", "target": "HDAC7", "assay": "enzyme activity, inhibitor", "IC50": "> 30 µM"}
{"SMILES": "C=CC(C)(C)c1cc(/C=C/C(=O)c2ccc(O)cc2)c(OC)cc1O", "target": "SETD7", "assay": "enzyme activity, inhibitor", "IC50": "> 333 µM"}
{"SMILES": "CN(CCC(=O)O)C(=O)c1ccc2c(c1)CC[C@@H]1[C@@H]2CC[C@]2(C)C(c3cncc(F)c3)=CC[C@@H]12", "target": "Ileal sodium/bile acid cotransporter (SLC10A2, Homo sapiens, UniProt Q12908)", "assay": "transporter uptake, inhibitor", "IC50": "49 µM"}
{"SMILES": "CC(C)(C)OC(=O)NCC#Cc1ccc2c(c1)C=C([N+](=O)[O-])C(C(F)(F)F)O2 (centres unmarked)", "target": "P2RY6", "assay": "calcium signal, antagonist", "IC50": "~1 µM"}
{"SMILES": "Cc1noc(-c2cc3cc(-c4nc(C(=O)NCc5ccccc5)[nH]c4C)ccc3[nH]2)n1", "target": "MMP2", "assay": "enzyme activity, inhibitor", "IC50": "> 20 µM"}
{"SMILES": "CC(C)(C)n1nc(-c2cnc3cc(OC4CC4)ccc3c2)c(C(N)=O)c1N", "target": "Casein kinase I isoform alpha (CSNK1A1, Homo sapiens, UniProt P48729)", "assay": "cell-free assay, inhibitor", "IC50": "2.91 µM"}
{"SMILES": "Cn1nc(C(=O)NCc2ccc(C(=O)O)cc2)cc1-c1ccc2[nH]c(-c3ccncc3)cc2c1", "target": "MMP2", "assay": "enzyme activity, inhibitor", "IC50": "> 22 µM"}
{"SMILES": "O=C(c1ccc(Cl)s1)N(CCN1CCCC1)c1nc2ccccc2s1", "target": "Trpc6", "assay": "calcium signal, fluorescence", "IC50": "8.8 µM"}
{"SMILES": "O=C(CCCCCCNC(=O)c1cnc(N(c2ccccc2)c2ccccc2Cl)nc1)NO", "target": "Polyamine deacetylase HDAC10 (HDAC10, Homo sapiens, UniProt Q969S8)", "assay": "enzyme activity, inhibitor, fluorescence", "IC50": "2.52 µM"}
{"SMILES": "CN1C2CCCC1CC(NC(=O)c1nn(C)c3ccccc13)C2 (centres unmarked)", "target": "ADRB2", "assay": "ligand displacement, radioligand", "setting": "cell membranes", "IC50": "42.1 µM"}
{"SMILES": "Cn1nc(C(=O)NCc2ccc(C(=O)O)cc2)cc1-c1ccc2[nH]c(-c3ccncn3)cc2c1", "target": "MMP2", "assay": "enzyme activity, inhibitor", "IC50": "> 20 µM"}
{"SMILES": "CCCN(CCC)CCc1cccc2c1CC(=O)N2", "target": "ADRB2", "assay": "ligand displacement, radioligand", "setting": "cell membranes", "IC50": "200 µM"}
{"SMILES": "Cc1csc(COCC(=O)C23CC4CC(CC(C4)C2)C3)n1", "target": "11-beta-hydroxysteroid dehydrogenase 1 (HSD11B1, Homo sapiens, UniProt P28845)", "assay": "enzyme activity in cells, inhibitor", "IC50": "0.071 µM"}
